Screening data (PubChem)
TRPC6 inhibitor: inhibitors of mouse TRPC6 channel. Q61143. HEK293-TRPC6, membrane potential dye, ACh-evoked depolarization; hits give low values. B-score at 10 µM. hit rate 1.1% among 310,000. AID 2553;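 active means B-score under library mean minus 3 SD, initial fluorescence not abnormally high, positive integrated signal ratio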;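 further: B-score derived from integrated fluorescence ratio over the kinetic read; more negative B-score means stronger inhibition of depolarization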
TRPC4 inh: inhibitors of mouse TRPC4 channel; Q9QUQ5; HEK293 TRPC4beta/mu-opioid, DAMGO-evoked Fluo4 calcium flux; hits give low values; hit rate 0.39% among 300,000; B-score at 10 µM;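 active means B-score over 3 SD under the library average, no early fluorescence shift, positive overall ratio signal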
Target sequence (Q9QUQ5 whole entry, looked up): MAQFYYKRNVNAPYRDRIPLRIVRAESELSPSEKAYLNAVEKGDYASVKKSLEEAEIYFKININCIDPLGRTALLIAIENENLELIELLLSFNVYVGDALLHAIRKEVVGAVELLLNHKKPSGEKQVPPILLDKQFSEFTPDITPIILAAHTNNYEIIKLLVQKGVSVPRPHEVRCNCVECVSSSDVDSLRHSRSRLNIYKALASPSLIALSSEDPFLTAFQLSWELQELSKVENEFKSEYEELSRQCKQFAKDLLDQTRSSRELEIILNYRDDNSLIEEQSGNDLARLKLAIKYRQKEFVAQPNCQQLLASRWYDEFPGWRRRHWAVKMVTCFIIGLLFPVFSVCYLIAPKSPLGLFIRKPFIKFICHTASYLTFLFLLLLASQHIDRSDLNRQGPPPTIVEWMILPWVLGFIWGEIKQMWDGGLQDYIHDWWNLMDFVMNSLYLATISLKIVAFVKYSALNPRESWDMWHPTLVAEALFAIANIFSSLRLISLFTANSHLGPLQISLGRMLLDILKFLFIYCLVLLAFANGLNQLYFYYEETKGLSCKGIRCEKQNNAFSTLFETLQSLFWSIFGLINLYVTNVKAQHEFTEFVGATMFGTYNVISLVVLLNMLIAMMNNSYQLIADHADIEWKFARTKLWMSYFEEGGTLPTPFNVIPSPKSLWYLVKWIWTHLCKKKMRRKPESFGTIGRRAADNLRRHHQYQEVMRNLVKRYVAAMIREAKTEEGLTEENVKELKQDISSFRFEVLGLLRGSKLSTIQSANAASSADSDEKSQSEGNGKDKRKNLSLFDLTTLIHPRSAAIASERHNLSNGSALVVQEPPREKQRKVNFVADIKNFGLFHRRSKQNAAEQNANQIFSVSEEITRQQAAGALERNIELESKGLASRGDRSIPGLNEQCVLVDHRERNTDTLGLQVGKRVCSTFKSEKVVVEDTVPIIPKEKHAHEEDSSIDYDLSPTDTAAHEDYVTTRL
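Test system – stable TRPC4beta/mu-opioid receptor HEK293 cells · Probe or stimulus – DAMGO, a submaximal dose followed by a maximal one · Dosing – one concentration per compound · Signal – Fluo4 calcium fluorescence by kinetic imaging, 5 s 1 Hz baseline · Evaluation – per-well B score of integrated baseline-normalized Fluo4 ratio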
TRPC4 potent: allosteric potentiators of mouse TRPC4 channel; AID 2227; B-score at 10 µM; HEK293 TRPC4beta/mu-opioid, DAMGO EC20, Fluo-4 Ca2+ flux; hits give high values; Q9QUQ5; hit rate 0.42% among 310,000;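 active means B-score of calcium response area above 5 SD of library B-scores, with initial fluorescence ratio within 5 SD of library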;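 further: B-score of integrated fluorescence ratio over time as area under calcium response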
TRPC4 act: TRPC4 (mouse) channel activation. B-score at 10 µM. HEK293 TRPC4beta/mu-opioid, Fluo4 calcium fluorescence; hits give high values. Q9QUQ5. hit rate 0.49% among 310,000;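 active means B-score above 5 SD of library B-scores, and initial fluorescence ratio not above library mean plus 5 SD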;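 further: positive B-score marks a calcium rise read as TRPC4 activation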
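Assay system: HEK293 cells stably co-expressing mouse TRPC4beta and mu-opioid receptor / Timing: Fluo4 dye loading 45 min at room temperature, 110 s recording / Signal: Fluo4 calcium-sensitive dye fluorescence, kinetic, 1 Hz baseline / Read-out: integrated baseline-normalised fluorescence ratio, converted to per-well B score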
TRPC6 act: mouse TRPC6 channel activation; hit rate 0.13% among 310,000; HEK293-TRPC6 membrane potential dye fluorescence; hits give high values; AID 2550; B-score at 10 µM; Q61143;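 active means B-score of the integrated fluorescence ratio above library mean plus 3 SD, and starting fluorescence ratio within library mean plus 5 SD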;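 further: higher score means more depolarization so channel activation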
TRPC4 sel inh 2: second check of whether TRPC6 inhibitors also affect mouse TRPC4. shares compounds with TRPC6 inhibitor. HEK293 TRPC4/MOR, membrane potential dye fluorescence; channel activated by saturating DAMGO dose. inhibition, % at 10 µM. hit rate 42% among 920;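 active means compounds whose fluorescence signal differed from control wells by over 3 SD, either direction, in both duplicate plates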
TRPC4 spec: mouse TRPC4 off-target activity of TRPC6 inhibitors; shares compounds with TRPC6 inhibitor; HEK293 TRPC4/mu-opioid, membrane potential fluorescence; activity change, negative = inhibition, % at 10 µM; hit rate 61% among 920;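 active means rise or fall in signal beyond 3 SD of buffer-only wells in both replicate plates, either sign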;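 further: integrated kinetic ratio of fluorescence range over baseline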
HEK293 MPD ctr 2-1: second check of TRPC6 inhibitor effects in parental HEK293 cells; shares compounds with TRPC6 inhibitor; parental HEK293 membrane potential dye fluorescence; maximal acetylcholine challenge after compound addition; signal change vs control, % at 10 µM; hit rate 31% among 920; AID 2779;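 active means membrane potential signal moving either way by over 3 SD of the maximum-effect control, in both duplicate plates, meaning non-specific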
HEK293 MPD ctr-1: counter-screen for TRPC6 inhibitors: effect in parental HEK293 cells; shares compounds with TRPC6 inhibitor; parental HEK293 membrane potential dye fluorescence; membrane potential signal change, % at 10 µM; hit rate 60% among 920; AID 2780;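 active means membrane potential signal shifting up or down by more than 3 SD of buffer-only wells, on both duplicate plates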
HEK293 MPD ctr-2: counter-screen for TRPC6 modulators: effect in parental HEK293 cells; shares compounds with TRPC6 inhibitor; membrane potential dye fluorescence; membrane potential signal change, % at 10 µM; hit rate 51% among 2,400; AID 488924;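 active means membrane potential signal moves up or down beyond 5 SD from buffer-only wells, on both duplicate plates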
HEK293 MPD ctr 2-2: second check of TRPC6 modulator effects in parental HEK293 cells; shares compounds with TRPC6 inhibitor; inhibition, % at 10 µM; hit rate 14% among 2,400; membrane potential dye fluorescence; after compound, maximal acetylcholine stimulation;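 active means membrane potential signal drops by more than 5 SD from the mean control signal, in both duplicate plates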;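 further: plate controls were acetylcholine ECmax control wells for no effect and buffer only wells for full effect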
TRPC4/MOR mod: selectivity of TRPC6 modulators against mouse TRPC4 | shares compounds with TRPC6 inhibitor | HEK293 TRPC4/mu-opioid, membrane potential fluorescence | percent change from control (negative = decrease, positive = increase), % at 10 µM | hit rate 69% among 2,400;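 active means membrane potential signal moved up or down beyond 5 SD of buffer control wells, in both duplicate plates, actives on both sides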;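 further: plate controls were assay buffer wells for no effect and DAMGO maximal-effect wells for full effect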
TRPC4/MOR inh 2: second check of whether TRPC6 modulators also affect mouse TRPC4; shares compounds with TRPC6 inhibitor; HEK293 TRPC4/mu-opioid, membrane potential dye fluorescence; stimulated with maximal-effect DAMGO; inhibition, % at 10 µM; hit rate 55% among 2,400; AID 488928;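 active means drop in membrane potential signal beyond 5 SD of the control wells in both duplicate plates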;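 further: TRPC4 counter screen for TRPC6 hits run under conditions tuned for TRPC6 not TRPC4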
TRPC6 block conf: mouse TRPC6 inhibitor confirmation. HEK293-TRPC6, membrane potential dye, ACh-evoked depolarization. shares compounds with TRPC6 inhibitor. hit rate 43% among 3,300. inhibition, % at 10 µM;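 active means fluorescence ratio falls more than 5 SD below the full-stimulation control mean, in both duplicate runs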;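 further: integrated fluorescence ratio of peak minus minimum over baseline after agonist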
TRPC6 act confirm: mouse TRPC6 activator confirmation | hit rate 11% among 2,800 | shares compounds with TRPC6 inhibitor | HEK293-TRPC6 membrane potential dye fluorescence, FDSS | activation, % at 10 µM;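 active means ratio signal rise beyond 5 SD above unstimulated control wells' mean, seen in both duplicate runs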;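 further: plate controls were buffer EC0 wells for no effect and acetylcholine ECmax response for full effect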
* hit, by the source's call; i = inactive; x = no result shown. A selection: hits, their analogues and other compounds. The true share with any hit is near 2.3%.

SMILES	TRPC6 inhibitor	TRPC4 inh	TRPC4 potent	TRPC4 act	TRPC6 act	HEK293 MPD ctr-2	HEK293 MPD ctr 2-2	TRPC4/MOR mod	TRPC4/MOR inh 2	TRPC6 block conf	TRPC6 act confirm	others
Cc1ccc([N+](=O)[O-])c(OCCCN2CCC(Cc3ccccc3)CC2)c1	-5.2*	i	i	i	i	i	i	i	73%*	53%*	i
C/C(=N\Nc1nc2ccccc2[nH]1)c1ccc(N2CCOCC2)cc1	-5.8*	i	i	i	i	i	i	-14%*	i	i	i
COC(=O)c1sc(C(C)(C)C)cc1CSc1ccccc1	i	i	i	i	i	x	x	x	x	x	x
O=C(NC(=S)NC1C2CC3CC(C2)CC1C3)C12CC3CC(CC(C3)C1)C2 (stereo not given)	-8*	i	i	i	i	x	x	x	x	i	i	TRPC4 sel inh 2=i;TRPC4 spec=i;HEK293 MPD ctr 2-1=i;HEK293 MPD ctr-1=i
Cc1cc(NC(=O)CCC(=O)N(c2ccccc2C)C(C(=O)NC2CCCC2)c2ccccc2)no1 (stereo not given)	i	i	i	i	i	x	x	x	x	x	x
Brc1ccccc1OCCCN1CCCC1	i	i	i	i	i	x	x	x	x	x	x
Cc1ccc(S(=O)(=O)c2cc3c(=O)n4ccccc4nc3n(CCCN3CCOCC3)c2=N)cc1C	-6.2*	i	i	i	i	-250%*	66%*	-52%*	80%*	66%*	i
CCCCCCCN1C(Nc2ccccc2)=NC[C@@H]1CC(C)C	i	i	i	i	i	x	x	x	x	x	x
O=C(CCNC(=O)c1ccc(Br)cc1)Nc1ccccc1N1CCCC1	i	i	i	i	i	x	x	x	x	x	x
CC(C)CCNC(=S)Nc1ccc2nc3n(c(=O)c2c1)CCCCC3	-5.2*	i	i	i	i	i	i	i	i	i	i
O=C(O)/C=C/C(=O)N1Cc2cc3ccccc3nc2C1	i	i	i	i	i	x	x	x	x	x	x
c1ccc(COc2ccc3nocc3c2)cc1	i	i	i	i	i	x	x	x	x	x	x
CC1(C)Cc2c(sc3nc(=S)[nH]c(N)c23)CO1	i	i	i	i	i	x	x	x	x	x	x
CCN(CC)CCC#CC(O)(c1ccccc1)c1ccccc1	-8.8*	i	i	i	i	x	x	x	x	63%*	x	TRPC4 sel inh 2=i;TRPC4 spec=6.4%*;HEK293 MPD ctr 2-1=-9.0%*;HEK293 MPD ctr-1=8.6%*
Cc1cc(C)n(-c2ccc(S(=O)(=O)N3CCCC3)cc2[N+](=O)[O-])n1	i	i	i	i	i	x	x	x	x	x	x
Cc1ccc(S(=O)(=O)N2CCN(C(=O)C3=COCCO3)CC2)cc1C	-7*	i	i	i	i	x	x	x	x	i	i	TRPC4 sel inh 2=i;TRPC4 spec=-0.7%*;HEK293 MPD ctr 2-1=i;HEK293 MPD ctr-1=i
O=C(N/N=C/c1sc(N2CCOCC2)nc1-c1ccccc1)c1cccc(S(=O)(=O)N2CCCC2)c1	-5.9*	i	i	i	i	454%*	i	-56%*	i	i	i
C=CCn1c(Oc2cc(C)ccc2C)nc2c1c(=O)n(C)c(=O)n2C	-6.2*	i	i	i	i	140%*	i	30%*	41%*	i	x
CCCCn1c2ccc(F)cc2c2nnc(SCCN3CCCCC3)nc21	-5.6*	i	i	i	i	-74%*	i	-19%*	38%*	i	i
COc1cccc(C2CC(C(F)(F)F)n3ncc(C(=O)NCC4CCCO4)c3N2)c1 (stereo not given)	-5.6*	i	i	i	i	i	i	i	i	i	i
CCOC(=O)c1cc(C)n(-c2c(C)n(C)n(-c3ccccc3)c2=O)c1C	-6*	i	i	i	i	i	i	i	i	i	i
CCCCCOc1ccc(CSC(=N)N)cc1[N+](=O)[O-]	-7.6*	i	i	i	i	x	x	x	x	80%*	i	TRPC4 sel inh 2=46%*;TRPC4 spec=i;HEK293 MPD ctr 2-1=i;HEK293 MPD ctr-1=-130%*
COc1ccccc1-n1c(-c2ccccc2)c[n+]2c1CCc1ccccc1-2	-9.9*	i	i	i	i	92%*	i	20%*	40%*	77%*	i	TRPC4 sel inh 2=i;TRPC4 spec=1.8%*;HEK293 MPD ctr 2-1=i;HEK293 MPD ctr-1=i
Cc1cccc(NS(=O)(=O)c2cccc(C(=O)NCC3(N4CCCCC4)CCCCC3)c2)c1	-5*	i	i	i	i	i	i	i	72%*	52%*	x
Cc1ccc(Cn2c(=O)cc(C(=O)O)c3ccccc32)cc1	i	i	i	i	i	x	x	x	x	x	x
Cc1ccc(C)c(N(CC(=O)N/N=C/c2ccc(-c3ccc([N+](=O)[O-])cc3)o2)S(=O)(=O)c2ccccc2)c1	i	i	i	i	i	x	x	x	x	x	x
COC(=O)c1sc2nc(-c3ccccc3)nc(N3CCN(C)CC3)c2c1C	-5.4*	i	i	i	i	-122%*	i	-29%*	i	i	i
CN(C)CCCNc1oc(-c2ccc(Cl)cc2)nc1C#N	i	i	i	i	i	x	x	x	x	x	x
COc1ccc(C2Nc3ccccc3C(=O)N2Cc2ccco2)cc1COc1ccccc1F (stereo not given)	i	i	i	i	i	x	x	x	x	x	x
